These results are taken from ChEMBL document CHEMBL2401625, “Synthesis and evaluation of pharmacological properties of some new xanthone derivatives with piperazine moiety” (Bioorg Med Chem Lett, 2013).

Each structure is given as a SMILES string. The source made the active and inactive calls. The calls are words filed in the database; no cut-off is given here.

Series [1] concerns Mus musculus. Description: Anticonvulsant activity in CF1 mouse assessed as protection against subcutaneous metrazole-induced seizures at 100 mg/kg, ip after 4 hrs. In kind it is functional, organism-based. Further details: dose 100 mg/kg. In outline:
(§1)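 Mice given compound i.p. at 30, 100 or 300 mg/kg and tested 0.5 or 4 h after dosing. Seizures were induced by maximal electroshock (MES) or subcutaneous metrazole (ScMet). Prevention of seizures counts as protection. Result is recorded as number of animals protected over number tested.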

Series [2] deals with Mus musculus. Description: Neurotoxicity in CF1 mouse assessed as minimal motor impairment at 30 mg/kg, ip after 4 hrs by rotorod test. In kind it is toxicity, organism-based. On the set-up: dose 30 mg/kg, route intraperitoneal. The settings on record: in vivo. Summed up:
(§2)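 Rotarod neurotoxicity screen in mice dosed i.p. at 30, 100 or 300 mg/kg, read 0.5 or 4 h after dosing. The animal must stay on a rod rotating at 6 rpm without falling, measured 3 times within 1 min. A fall counts as minimal motor impairment. Result is recorded as impaired animals over animals used.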
(In general: Falling from the rotarod earlier than controls is read as motor impairment.)

The target of series [3] is T1, Adrenergic receptor alpha-1 (Rattus norvegicus, UniProt P15823+P23944+P43140).
T1 sequence (P15823 whole entry): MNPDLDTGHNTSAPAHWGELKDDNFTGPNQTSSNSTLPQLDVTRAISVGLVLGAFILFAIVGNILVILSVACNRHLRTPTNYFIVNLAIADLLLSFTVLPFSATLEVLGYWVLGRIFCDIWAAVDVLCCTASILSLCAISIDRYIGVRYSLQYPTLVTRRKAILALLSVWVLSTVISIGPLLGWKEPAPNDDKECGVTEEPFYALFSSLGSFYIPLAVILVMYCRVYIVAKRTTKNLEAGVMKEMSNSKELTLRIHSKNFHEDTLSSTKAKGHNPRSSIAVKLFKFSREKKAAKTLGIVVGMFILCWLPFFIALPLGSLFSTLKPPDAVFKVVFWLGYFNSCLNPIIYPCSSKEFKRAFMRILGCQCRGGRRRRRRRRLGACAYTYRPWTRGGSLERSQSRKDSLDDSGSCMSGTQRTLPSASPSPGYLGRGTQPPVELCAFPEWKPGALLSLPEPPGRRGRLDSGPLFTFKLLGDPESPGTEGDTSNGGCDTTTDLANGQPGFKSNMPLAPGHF
T1 sequence (P23944 whole entry): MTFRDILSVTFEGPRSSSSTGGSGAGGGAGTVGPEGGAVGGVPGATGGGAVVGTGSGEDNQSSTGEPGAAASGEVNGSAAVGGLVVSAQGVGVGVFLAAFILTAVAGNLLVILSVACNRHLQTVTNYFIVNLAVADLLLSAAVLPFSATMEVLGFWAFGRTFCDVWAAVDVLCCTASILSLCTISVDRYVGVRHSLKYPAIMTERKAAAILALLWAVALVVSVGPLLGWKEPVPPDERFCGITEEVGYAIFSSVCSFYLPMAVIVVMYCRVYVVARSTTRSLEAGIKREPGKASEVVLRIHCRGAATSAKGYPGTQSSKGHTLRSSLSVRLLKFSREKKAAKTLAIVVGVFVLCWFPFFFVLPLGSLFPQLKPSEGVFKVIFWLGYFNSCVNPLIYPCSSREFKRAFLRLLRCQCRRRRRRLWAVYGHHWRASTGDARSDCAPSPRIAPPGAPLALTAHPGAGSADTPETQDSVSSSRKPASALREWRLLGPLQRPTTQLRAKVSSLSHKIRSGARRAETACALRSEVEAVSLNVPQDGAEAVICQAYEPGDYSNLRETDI
T1 sequence (P43140 whole entry): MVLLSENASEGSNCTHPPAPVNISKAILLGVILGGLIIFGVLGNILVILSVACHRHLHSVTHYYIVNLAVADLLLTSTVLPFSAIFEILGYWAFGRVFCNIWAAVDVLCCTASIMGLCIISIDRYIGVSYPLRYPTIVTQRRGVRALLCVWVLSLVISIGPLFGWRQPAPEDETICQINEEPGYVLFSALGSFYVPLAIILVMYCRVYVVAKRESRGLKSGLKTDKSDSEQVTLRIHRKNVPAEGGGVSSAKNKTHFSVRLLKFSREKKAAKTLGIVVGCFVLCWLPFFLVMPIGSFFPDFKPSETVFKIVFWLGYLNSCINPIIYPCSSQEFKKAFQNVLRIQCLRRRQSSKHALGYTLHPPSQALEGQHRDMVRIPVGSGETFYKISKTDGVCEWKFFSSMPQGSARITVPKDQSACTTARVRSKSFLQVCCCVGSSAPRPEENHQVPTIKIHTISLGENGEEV
Briefly: Displacement of [3H]prazosin from alpha1-adrenergic receptor in rat cerebral cortex after 30 mins by scintillation counting. Type of series: tissue-based. In outline:
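Radioligand binding on rat brain tissue membranes, run in 96-well format. [3H]prazosin was used for α1 (n = 2) and [3H]CGP-12177 for β1 (n = 2). Ki was calculated by the Cheng–Prusoff equation.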
For orientation: In a radioligand displacement assay an active substance lowers the binding of a labelled ligand.

The test system of series [4] is Mus musculus. Briefly: Neurotoxicity in CF1 mouse assessed as minimal motor impairment at 300 mg/kg, ip after 4 hrs by rotorod test. Type of series: toxicity, organism-based. On the set-up: dose 300 mg/kg, route intraperitoneal. The settings on record: in vivo. In outline: as §2
For series [5], the system named is Mus musculus. Description: Anticonvulsant activity in CF1 mouse assessed as protection against subcutaneous metrazole-induced seizures at 30 mg/kg, ip after 0.5 hrs. Type of series: functional, organism-based. Further details: dose 30 mg/kg. Summed up:
as §1

Series [6] has as its system Mus musculus. Briefly: Anticonvulsant activity in CF1 mouse assessed as protection against subcutaneous metrazole-induced seizures at 30 mg/kg, ip after 4 hrs. In kind it is functional, organism-based. Further details: dose 30 mg/kg. In outline: as §1
Series [7] deals with Mus musculus. Briefly: Anticonvulsant activity in CF1 mouse assessed as protection against subcutaneous metrazole-induced seizures at 100 mg/kg, ip after 0.5 hrs. In kind it is functional, organism-based. Further details: dose 100 mg/kg. Summed up:
as §1

For series [8], the target named is T2, 5-hydroxytryptamine receptor 1A (Homo sapiens, UniProt P08908).
T2 sequence (P08908 whole entry): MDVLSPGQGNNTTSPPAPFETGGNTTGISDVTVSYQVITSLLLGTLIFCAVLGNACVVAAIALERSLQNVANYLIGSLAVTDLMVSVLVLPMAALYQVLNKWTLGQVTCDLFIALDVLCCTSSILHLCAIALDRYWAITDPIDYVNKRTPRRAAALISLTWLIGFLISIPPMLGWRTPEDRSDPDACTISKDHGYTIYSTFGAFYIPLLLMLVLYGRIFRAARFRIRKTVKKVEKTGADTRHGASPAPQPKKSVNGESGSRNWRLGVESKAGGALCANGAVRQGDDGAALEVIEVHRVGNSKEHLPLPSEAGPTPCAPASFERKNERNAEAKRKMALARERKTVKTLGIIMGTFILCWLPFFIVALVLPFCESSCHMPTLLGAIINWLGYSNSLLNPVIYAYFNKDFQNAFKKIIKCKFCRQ
Description: Displacement of [3H]8-OH-DPAT from human 5HT1A receptor expressed in HEK293 cells after 1 hr. Type of series: cell-based.

Series [9] concerns the target 5-hydroxytryptamine receptor 7 (Homo sapiens, UniProt P34969). Description: Displacement of [3H]5-CT from human 5HT7b receptor expressed in HEK293 cells after 1 hr. Type of series: cell-based.
Series [10] has as its system Mus musculus. Briefly: Neurotoxicity in CF1 mouse assessed as minimal motor impairment at 30 mg/kg, ip after 0.5 hrs by rotorod test. In kind it is toxicity, organism-based. Further details: dose 30 mg/kg, route intraperitoneal. The settings on record: in vivo. In outline:
as §2

Series [11] relates to Mus musculus. Description: Anticonvulsant activity in CF1 mouse assessed as protection against maximal electroshock-induced seizures at 300 mg/kg, ip after 0.5 hrs. On the set-up: dose 300 mg/kg. In kind it is functional, organism-based. In outline: as §1
On the technique in general: In the maximal electroshock model the usual endpoint is tonic extension of the hind limbs.

Series [12] relates to Mus musculus. Description: Anticonvulsant activity in CF1 mouse assessed as protection against subcutaneous metrazole-induced seizures at 300 mg/kg, ip after 4 hrs. In kind it is functional, organism-based. Further details: dose 300 mg/kg. In outline: as §1
The subject of series [13] is Mus musculus. Briefly: Anticonvulsant activity in CF1 mouse assessed as protection against maximal electroshock-induced seizures at 300 mg/kg, ip after 4 hrs. In kind it is functional, organism-based. On the set-up: dose 300 mg/kg. Summed up:
as §1

The target of series [14] is 5-hydroxytryptamine receptor 6 (Homo sapiens, UniProt P50406). Briefly: Displacement of [3H]LSD from human 5HT6 receptor expressed in HEK293 cells after 1 hr. Type of series: cell-based.
Sequence of 5-hydroxytryptamine receptor 6 (P50406 whole entry): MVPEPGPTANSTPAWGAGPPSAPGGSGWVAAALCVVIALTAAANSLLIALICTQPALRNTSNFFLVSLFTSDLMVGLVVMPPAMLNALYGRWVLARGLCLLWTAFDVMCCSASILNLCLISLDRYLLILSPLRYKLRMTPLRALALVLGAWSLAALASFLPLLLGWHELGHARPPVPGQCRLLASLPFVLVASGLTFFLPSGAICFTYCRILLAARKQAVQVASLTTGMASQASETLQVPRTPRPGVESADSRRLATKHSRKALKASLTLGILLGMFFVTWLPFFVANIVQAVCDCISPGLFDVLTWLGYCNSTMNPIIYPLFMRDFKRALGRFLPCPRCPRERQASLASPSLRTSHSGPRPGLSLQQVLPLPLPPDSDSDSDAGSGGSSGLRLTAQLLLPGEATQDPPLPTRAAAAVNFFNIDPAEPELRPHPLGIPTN
Series [15] concerns Mus musculus. Briefly: Neurotoxicity in CF1 mouse assessed as minimal motor impairment at 100 mg/kg, ip after 0.5 hrs by rotorod test. The settings on record: in vivo. On the set-up: dose 100 mg/kg, route intraperitoneal. Type of series: toxicity, organism-based. Summed up:
as §2

For series [16], the species on record is Rattus norvegicus. Description: Displacement of [3H]CGP-12177 from beta1-adrenergic receptor in rat cerebral cortex at 50 uM after 60 mins by scintillation counting. Type of series: tissue-based.
Series [17] has as its system Mus musculus. Briefly: Anticonvulsant activity in CF1 mouse assessed as protection against maximal electroshock-induced seizures at 100 mg/kg, ip after 0.5 hrs. Type of series: functional, organism-based. On the set-up: dose 100 mg/kg. In outline:
as §1

Series [18] concerns Mus musculus. Briefly: Anticonvulsant activity in CF1 mouse assessed as protection against maximal electroshock-induced seizures at 100 mg/kg, ip after 4 hrs. In kind it is functional, organism-based. On the set-up: dose 100 mg/kg. Summed up: as §1
Series [19] concerns Mus musculus. Briefly: Anticonvulsant activity in CF1 mouse assessed as protection against maximal electroshock-induced seizures at 30 mg/kg, ip after 4 hrs. Type of series: functional, organism-based. On the set-up: dose 30 mg/kg. Summed up:
as §1

Series [20] concerns Mus musculus. Briefly: Anticonvulsant activity in CF1 mouse assessed as protection against subcutaneous metrazole-induced seizures at 300 mg/kg, ip after 0.5 hrs. Type of series: functional, organism-based. Further details: dose 300 mg/kg. Summed up:
as §1

Series [21] has as its system Mus musculus. Briefly: Anticonvulsant activity in CF1 mouse assessed as protection against maximal electroshock-induced seizures at 30 mg/kg, ip after 0.5 hrs. In kind it is functional, organism-based. On the set-up: dose 30 mg/kg. In outline:
as §1

Series [22] has as its system Mus musculus. Description: Neurotoxicity in CF1 mouse assessed as minimal motor impairment at 100 mg/kg, ip after 4 hrs by rotorod test. In kind it is toxicity, organism-based. On the set-up: dose 100 mg/kg, route intraperitoneal. The settings on record: in vivo. In outline:
as §2

Series [23] concerns Rattus norvegicus. Description: Anticonvulsant activity in Sprague-Dawley rat assessed as protection against maximal electroshock-induced seizures at 30 mg/kg, po after 0.25 hrs. Type of series: functional, organism-based. On the set-up: dose 30 mg/kg. In outline: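 Rats dosed orally at 30 mg/kg and tested in MES at several time points after dosing. Protection means seizures were prevented. Result is recorded as number of animals protected over number tested.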

Sequence of 5-hydroxytryptamine receptor 7 (P34969 whole entry): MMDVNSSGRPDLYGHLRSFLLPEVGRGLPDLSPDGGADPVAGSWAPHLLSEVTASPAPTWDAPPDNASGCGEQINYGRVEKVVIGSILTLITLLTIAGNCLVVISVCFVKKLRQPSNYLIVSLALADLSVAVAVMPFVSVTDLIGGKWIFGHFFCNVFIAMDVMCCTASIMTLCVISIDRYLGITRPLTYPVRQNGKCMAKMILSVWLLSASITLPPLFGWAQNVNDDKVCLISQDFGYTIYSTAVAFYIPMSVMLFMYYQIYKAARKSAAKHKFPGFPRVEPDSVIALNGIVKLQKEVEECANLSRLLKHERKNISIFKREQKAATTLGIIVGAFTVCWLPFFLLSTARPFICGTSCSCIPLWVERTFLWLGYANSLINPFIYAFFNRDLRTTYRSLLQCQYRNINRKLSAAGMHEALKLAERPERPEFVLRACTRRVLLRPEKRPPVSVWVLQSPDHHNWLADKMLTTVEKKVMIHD

As a reminder, the Ki is a dissociation constant, usually derived from enzyme kinetics or from competition with a known ligand. Turning to `COc1ccc2c(=O)c3cccc(CN4CCN(c5ccccc5OC)CC4)c3oc2c1.Cl`, the outcome in series [1], in series [5], in [6], in series [7], in series [11] and in series [12] was inactive. In addition, the result in [13], in series [17], in [18], in [19], in [20] and in series [21] was inactive. Moreover, the Activity result in [2], in series [4], in [10], in series [15] and in series [22] was “Non-toxic” each time. Also, the Ki in series [3] was 0.17 µM; in [8], 0.024 µM; in series [9], 0.195 µM; in series [14] it was 9.36 µM. For the same compound, the inhibition entry in series [16] is “inactive”.

Turning to `COc1ccc2c(=O)c3cc(CN4CCN(c5ccccc5OC)CC4)ccc3oc2c1`, the result in series [1], in series [5], in series [6], in [7], in [11] and in [12] was inactive. Also, the result in series [13], in series [17], in series [18], in series [19], in [20] and in [21] was inactive.

Regarding `COc1ccc2c(=O)c3cc(CN4CCN(C)CC4)ccc3oc2c1.Cl.Cl`, the inhibitory constant (Ki) was 0.49 µM in series [3], 15.8 µM in series [8], 17 µM in series [9] and 19.1 µM in series [14].

In the case of `COc1ccc2c(=O)c3cc(CN4CCN(Cc5ccccc5)CC4)ccc3oc2c1`, the outcome in series [1], in series [5], in series [6], in [7], in [11] and in [12] was inactive. For the same compound, the result in [23], in series [17], in series [19], in series [20] and in series [21] was inactive. The result in series [13] was Active. For the same compound, the inhibition result in series [16] was “inactive”.
